# In ChEMBL document CHEMBL3124798, “Convenient one-pot synthesis, anti-mycobacterial and anticancer activities of novel benzoxepinoisoxazolones and pyrazolones” (Eur J Med Chem, 2014):
# Activity calls are given as the source filed them. The rule behind the calls is not given here.
# Columns and labels:
# HEK293 = assay: Cytotoxicity against HEK293 cells after 48 hrs by MTT assay; assay type: cell-based, Homo sapiens
# Outline: (§1)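 Cells taken from T75 flasks/90 mm dishes when sub-confluent, trypsinized and seeded at 5000–10000 cells/well according to doubling time. Test compounds added after 18 h at four concentrations, in triplicate wells. Incubation 48 h, then MTT (5 mg/mL) for 60 min at 37 °C and the bound dye solubilized. Percent growth taken against control wells. IC50 read from dose-response curves; three independent experiments, mean ± SD.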
# A549 = assay: Cytotoxicity against human A549 cells after 48 hrs by MTT assay; assay type: functional, cell-based; outline: as §1
# HeLa [1] = assay: Cytotoxicity against human HeLa cells after 48 hrs by MTT assay; assay type: functional, cell-based; outline: as §1
# DU-145 = assay: Cytotoxicity against human DU145 cells after 48 hrs by MTT assay; assay type: functional, cell-based; outline: as §1
# [2] = test system: Mycolicibacterium smegmatis; assay: Antimycobacterial activity against Mycobacterium smegmatis MC2 155 ATCC 14468 after 32 hrs by broth microdilution method; assay type: functional
# Outline: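 M. smegmatis MC² 155 grown overnight to mid-log in Middlebrook 7H9 (0.2% glycerol, 0.1% Tween-80, 10% ADS) at 37 °C, subcultured to OD600 ≈0.3, then diluted 1:1000 into 96-well plates. Final compound levels were […]. Incubated 32 h at 37 °C, turbidity read at OD600, triplicates. GI50 was derived from % growth inhibition. INH/rifampicin positive controls, DMSO and medium-only controls.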
# HeLa [3] = assay: Ratio of IC50 for HEK293 cells to IC50 for human HeLa cells
# HeLa [4] = assay: Induction of apoptosis in human HeLa cells assessed as activation of caspase-9 using Ac-DEVD-AMC as substrate at 10 to 25 uM after 48 hrs by fluorescence assay relative to control; assay type: functional
# HeLa [5] = assay: Induction of apoptosis in human HeLa cells assessed as activation of caspase-3 using Ac-DEVD-AMC as substrate at 10 to 25 uM after 48 hrs by fluorescence assay relative to control; assay type: functional
# Outline: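 HeLa cells treated 48 h with compound or DMSO, then lysed in 50 mM HEPES, 5 mM CHAPS, 5 mM DTT, pH 7.5. Lysate incubated with Ac-DEVD-AMC in 20 mM HEPES pH 7.5, 0.1% CHAPS, 2 mM EDTA, 5 mM DTT for 2 h at 37 °C. AMC read at ex/em 380/460 nm and normalized to Bradford protein. Activity expressed as treated relative to mock-treated. Doxorubicin used as positive control.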
# [6] = Homo sapiens, HEK293, 48 h, read-out: IC50
# [7] = Homo sapiens, A549, 48 h, read-out: IC50
# [8] = Homo sapiens, HeLa, 48 h, read-out: IC50
# [9] = Homo sapiens, DU-145, 48 h, read-out: IC50
SMILES,IC50 (HEK293; [6]) [µM],IC50 (A549; [7]) [µM],IC50 (HeLa [1]; [8]) [µM],IC50 (DU-145; du-145),GI50 [2],IC50 (HEK293; hek293),IC50 (HeLa [1]; hela),IC50 (DU-145; [9]) [µM],Ratio IC50 (HeLa [3]),fold change (FC) (HeLa [4]),fold change (FC) (HeLa [5]),IC50 (A549; a549),"GI50 ([2]; MC2 155 ATCC 14468, 32 h) [µg/mL]"
COc1ccc2c(c1)C=C1C(=O)N(c3ccc(Br)cc3)N=C1CO2,161,33.3,180,Not Active,inactive,–,–,–,–,–,–,–,–
O=C1C2=Cc3ccccc3OCC2=NN1c1ccc(Cl)cc1,–,215,–,–,inactive,Not Active,Not Active,89.4,–,–,–,–,–
COc1ccc2c(c1)C=C1C(=O)ON=C1CO2,47.7,46.5,10.1,–,inactive,–,–,33.6,4,20,<=40,–,–
O=C1C2=Cc3ccccc3OCC2=NN1c1ccccc1,–,–,–,Not Active,–,Not Active,Not Active,–,–,–,–,Not Active,23.2
O=C1C2=Cc3cc(Br)ccc3OCC2=NN1c1ccccc1,–,–,–,–,–,Not Active,Not Active,123,–,–,–,Not Active,11.9
O=C1C2=Cc3cc(-c4ccccc4)ccc3OCC2=NN1c1ccc(Br)cc1,–,118,–,–,inactive,Not Active,Not Active,140,–,–,–,–,–
O=C1C2=Cc3cc(Br)ccc3OCC2=NN1c1ccc(Br)cc1,–,–,–,Not Active,inactive,Not Active,Not Active,–,–,–,–,Not Active,–
O=C1ON=C2COc3ccc(Br)cc3C=C12,48.2,49.1,10.1,–,–,–,–,28.8,4,20,<=40,–,28.5
COc1ccc2c(c1)C=C1C(=O)N(c3ccc(C)cc3)N=C1CO2,138,199,129,–,inactive,–,–,117,–,–,–,–,–
Cc1ccc(N2N=C3COc4ccccc4C=C3C2=O)cc1,–,–,–,–,–,Not Active,Not Active,152,–,–,–,Not Active,49.3
O=C1C2=Cc3ccccc3OCC2=NN1c1cccc(Cl)c1,–,244,–,Not Active,inactive,Not Active,Not Active,–,–,–,–,–,–
Cc1ccc(N2N=C3COc4ccc(-c5ccccc5)cc4C=C3C2=O)cc1,149,–,185,–,–,–,–,78.2,–,–,–,Not Active,34
CO[C@H]1/C=C/O[C@@]2(C)Oc3c(C)c(O)c4c(O)c(c(/C=N/N5CCN(C)CC5)c(O)c4c3C2=O)NC(=O)/C(C)=C\C=C\[C@H](C)[C@H](O)[C@@H](C)[C@@H](O)[C@@H](C)[C@H](OC(C)=O)[C@@H]1C [RIFAMPIN],–,–,–,–,–,–,–,–,–,–,–,–,1.04
O=C1C2=Cc3ccccc3OCC2=NN1c1ccc(F)cc1,–,–,–,Not Active,–,Not Active,Not Active,–,–,–,–,Not Active,38.7
NNC(=O)c1ccncc1 [ISONIAZID],–,–,–,–,–,–,–,–,–,–,–,–,7.94
Cc1ccccc1N1N=C2COc3ccccc3C=C2C1=O,154,–,109,–,inactive,–,–,63.9,–,–,–,Not Active,–
COc1cccc2c1C(=O)c1c(O)c3c(c(O)c1C2=O)C[C@@](O)(C(=O)CO)C[C@@H]3O[C@H]1C[C@H](N)[C@H](O)[C@H](C)O1 [DOXORUBICIN],7.41,7.47,6.94,–,–,–,–,8.19,–,–,–,–,–
O=C1ON=C2COc3ccc(-c4ccccc4)cc3C=C12,39.2,29.7,9.03,–,–,–,–,28.9,4,20,<=40,–,9.1
Cc1cccc(N2N=C3COc4ccccc4C=C3C2=O)c1,–,–,–,Not Active,inactive,Not Active,Not Active,–,–,–,–,Not Active,–
O=C1C2=Cc3ccccc3OCC2=NN1c1ccc(Br)cc1,–,–,–,–,inactive,Not Active,Not Active,117,–,–,–,Not Active,–
O=C1ON=C2COc3ccccc3C=C12,–,–,85,–,–,Not Active,–,84.8,–,–,–,Not Active,21.4
O=C1C2=Cc3ccccc3OCC2=NN1c1cccc(F)c1,–,179,190,–,inactive,Not Active,–,97,–,–,–,–,–
O=C1C2=Cc3cc(-c4ccccc4)ccc3OCC2=NN1c1ccccc1,–,117,–,Not Active,inactive,Not Active,Not Active,–,–,–,–,–,–
COc1ccc2c(c1)C=C1C(=O)N(c3ccccc3)N=C1CO2,–,–,167,Not Active,–,Not Active,–,–,–,–,–,Not Active,15.7
Cc1ccc(N2N=C3COc4ccccc4C=C3C2=O)cc1C,–,84.3,–,Not Active,–,Not Active,Not Active,–,–,–,–,–,19.4
Cc1ccc(N2N=C3COc4ccc(Br)cc4C=C3C2=O)cc1,–,163,–,Not Active,–,Not Active,Not Active,–,–,–,–,–,42.4
COc1ccc(N2N=C3COc4ccccc4C=C3C2=O)cc1,–,133,166,–,inactive,Not Active,–,67.5,–,–,–,–,–
